Measured values reported in ChEMBL document CHEMBL4368912, “Discovery and Development of N-[4-(1-Cyclobutylpiperidin-4-yloxy)phenyl]-2-(morpholin-4-yl)acetamide Dihydrochloride (SUVN-G3031): A Novel, Potent, Selective, and Orally Active Histamine H3 Receptor Inverse Agonist with Robust Wake-Promoting Activity” (J Med Chem, 2019).

Tests used:
[1] = Oral bioavailability in Beagle dog at 3 mg/kg by LC-MS/MS analysis; assay type: ADME, organism-based, Canis lupus familiaris; conditions: in vivo
[2] = Fraction unbound in dog plasma at 1 uM by equilibrium dialysis; assay type: ADME, cell-free, Canis lupus familiaris
Summary of the method: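 Rapid equilibrium dialysis of fresh rat, dog or human plasma at a compound concentration of 1.0 µM. Unbound fraction reported as a percentage.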

Cytochrome P450 1A2 = molecular target: T1, Cytochrome P450 1A2 (Homo sapiens, UniProt P05177); experiment: Inhibition of CYP1A2 (unknown origin); assay type: ADME
T1 sequence (P05177 whole entry): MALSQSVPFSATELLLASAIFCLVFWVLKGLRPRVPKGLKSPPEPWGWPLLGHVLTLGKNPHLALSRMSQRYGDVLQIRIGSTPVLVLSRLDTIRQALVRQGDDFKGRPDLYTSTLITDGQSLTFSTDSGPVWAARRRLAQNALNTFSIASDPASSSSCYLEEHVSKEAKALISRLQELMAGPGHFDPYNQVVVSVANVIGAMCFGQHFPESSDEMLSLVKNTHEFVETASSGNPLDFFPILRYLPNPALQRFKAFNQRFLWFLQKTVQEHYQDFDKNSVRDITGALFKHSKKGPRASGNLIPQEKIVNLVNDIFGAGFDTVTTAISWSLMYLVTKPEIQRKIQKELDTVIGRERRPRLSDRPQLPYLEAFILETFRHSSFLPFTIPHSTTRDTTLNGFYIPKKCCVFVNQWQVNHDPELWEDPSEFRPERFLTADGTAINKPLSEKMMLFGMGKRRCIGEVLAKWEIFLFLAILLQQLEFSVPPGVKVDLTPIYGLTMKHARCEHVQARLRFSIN

Cytochrome P450 2D6 = Cytochrome P450 2D6 (Homo sapiens, UniProt P10635); experiment: Inhibition of CYP2D6 in human liver microsomes using dextromethorphan as substrate after 12 mins in presence of NADPH by LC-MS/MS analysis; assay type: ADME
[3] = Toxicity in dog assessed as effect on heart rate at 10 to 25 mg/kg, po; assay type: organism-based, Canis lupus familiaris; conditions: in vivo
Summary of the method: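 Male dogs received oral doses of 10, 18 and 25 mg/kg. Body weight, body temperature, blood pressure, heart rate and ECG were monitored.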

CHO-K1 = experiment: Induction of phospholipidosis in CHOK1 cells up to 300 uM incubated for 24 hrs by fluorescent-labeled phospholipid probe NBD-PE based fluorescence assay; assay type: cell-based, Cricetulus griseus; conditions: chinese hamster, cho-k1, 24 h
[4] = Mutagenicity in Escherichia coli WP2 in presence of metabolic activation by Ames test; assay type: toxicity
Summary of the method: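 Reverse-mutation test in Salmonella typhimurium TA1537, TA1535, TA98 and TA100 and in E. coli WP2 uvrA, run with and without metabolic activation.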

Cytochrome P450 2D6, sequence (P10635 whole entry): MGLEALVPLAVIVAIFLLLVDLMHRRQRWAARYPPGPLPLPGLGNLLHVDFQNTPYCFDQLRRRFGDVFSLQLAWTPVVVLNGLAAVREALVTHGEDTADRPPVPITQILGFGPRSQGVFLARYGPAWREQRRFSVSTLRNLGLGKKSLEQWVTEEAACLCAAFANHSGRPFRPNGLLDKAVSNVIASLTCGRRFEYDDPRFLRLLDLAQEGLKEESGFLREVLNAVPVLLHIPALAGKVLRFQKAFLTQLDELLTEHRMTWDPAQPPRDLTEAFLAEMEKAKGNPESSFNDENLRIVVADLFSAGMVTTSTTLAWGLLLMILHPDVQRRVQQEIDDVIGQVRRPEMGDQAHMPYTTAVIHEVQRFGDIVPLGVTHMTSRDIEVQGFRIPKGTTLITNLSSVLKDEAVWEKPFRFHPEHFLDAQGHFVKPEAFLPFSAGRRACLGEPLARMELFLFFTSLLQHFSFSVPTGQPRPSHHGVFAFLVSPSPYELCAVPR

Work on `Cl.Cl.O=C(CN1CCOCC1)Nc1ccc(OC2CCN(C3CCC3)CC2)cc1` yielded a bioavailability [1] of 83%, a fraction unbound at 1 µM [2] of 0.52 and an IC50 (Cytochrome P450 1A2) of over 45 µM. For the same compound, the IC50 (Cytochrome P450 2D6) was over 45 µM, the Activity [3] was “Non-Toxic” and the Activity (CHO-K1) was “Non-Toxic”. For the same compound, the Activity [4] was “Non-Toxic”.
